# Most compounds without a hit are left out; they make up all but 4.5% or so of the library.
# OX1R antag-1 – blocks the human orexin 1 receptor | O43613 | OX1R-expressing cells, FRET antagonist read-out | inhibition, % at 6.6 µM | 330,000 compounds, 1.8% hits; in the data active means inhibition mostly above about 38%, no sharp cut-off; inactive means mostly below about 40%;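 further: 0% = agonist challenge alone and 100% = reference antagonist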
# Target sequence (O43613 whole entry, looked up): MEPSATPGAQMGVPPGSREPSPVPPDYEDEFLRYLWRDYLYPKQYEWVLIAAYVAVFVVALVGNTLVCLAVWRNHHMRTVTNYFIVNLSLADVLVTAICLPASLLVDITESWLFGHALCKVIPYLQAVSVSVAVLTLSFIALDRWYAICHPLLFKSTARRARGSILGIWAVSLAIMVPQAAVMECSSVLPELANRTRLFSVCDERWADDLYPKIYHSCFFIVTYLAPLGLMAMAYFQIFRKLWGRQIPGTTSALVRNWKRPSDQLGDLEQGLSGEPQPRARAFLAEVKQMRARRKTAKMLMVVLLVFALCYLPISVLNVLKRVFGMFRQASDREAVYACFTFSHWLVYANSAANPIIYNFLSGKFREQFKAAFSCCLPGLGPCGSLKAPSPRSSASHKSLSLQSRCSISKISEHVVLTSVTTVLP
# TAAR1 antag – antagonists of human TAAR1; Q96RJ0; CHO RD-HGA16 TAAR1, Fluo-8 calcium fluorescence, antagonist; inhibition, % at 3 µM; 360,000 compounds, 1.5% hits;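 active means inhibition above a per-plate cutoff, the mean inhibition of test compounds on that plate plus 3 SD, cut at about 49% in these data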;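 further: 0% = DMSO plus EC80 beta-PEA response and 100% = DMSO alone without agonist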
#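 Material: RD-HGA16 CHO cells with stable hTAAR1 and Gα16; Dosing: single nominal final test compound concentration of 3 µM; Schedule: seeding 17-24 h prior, 75-min 37 °C, 30-min RT dye loading; Detection: kinetic Fluo-8 calcium fluorescence measurement; Measure: % inhibition from peak post-agonist over basal fluorescence ratio; Benchmarks: vehicle and agonist controls.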
# TAAR1 ag – human TAAR1 agonism. CHO RD-HGA16 TAAR1, Fluo-8 calcium fluorescence; vehicle wells 0%, saturating PEA agonist 100%. 360,000 compounds, 0.99% hits. activation, % at 3 µM. AID 624467. Q96RJ0;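 active means activation above the mean activation of all test compounds in the run plus 3 SD, cut at about 38% in these data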
#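 Repeats: no replicates (n 1) | Material: CHO-derived RD-HGA16 cells with stable Gα16 and human TAAR1 | Technique: Kinetic Fluo-8 calcium fluorescence | Schedule: 17-24 h seeding, 75 min 37 °C dye, 30 min RT | Evaluation: % activation from peak over basal fluorescence ratio, DMSO-to-PEA scaled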
# GPR7 antagonist – human neuropeptides B/W receptor 1 antagonism. P48145. GPR7-expressing cells, fluorescence antagonist assay. inhibition, % at 4.4 µM. 290,000 compounds, 1.1% hits. AID 1861; in the data active means inhibition above about 16%, passing the limit was not always enough;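 further: cells stimulated with the agonist NPW; 0% = agonist with vehicle and 100% = vehicle without agonist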
# OX1R antag-2 – antagonists of human orexin 1 receptor; O43613; CHO/OX1R cells, Fluo-8 calcium fluorescence, orexin A; inhibition, % at 5 µM; 330,000 compounds, 0.43% hits;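 active means inhibition above its plate's threshold, mean inhibition of all tested compounds on the plate plus 3 SD, cut at about 37% in these data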;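 further: 0% = orexin A challenge wells and 100% = SB-334867-A antagonist wells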
# CHO parental Ca – counter-screen: ATP calcium response change in parental CHO cells. parental CHO-K1, ATP-induced calcium, Fluo-8 fluorescence. 330,000 compounds, 0.63% hits. inhibition, % at 5.6 µM;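 active means inhibition above that plate's mean sample inhibition plus 3 SD, cut at about 26% in these data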;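 further: 0% = ATP-challenged DMSO wells and 100% = DMSO wells without ATP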
#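 material = parental CHO cells | also added = ATP as calcium-mobilizing challenge | dosing = single point at 5.6 µM | detection = intracellular calcium via Fluo-8 no-wash fluorescent dye | read-out = % inhibition | benchmarks = low control ATP plus DMSO, high control DMSO only | repeats = one well per compound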
# OX1R Fluo8 conf – OX1R (human) antagonism, confirmed; shares compounds with OX1R antag-2; CHO/OX1R cells, orexin A calcium Fluo-8 fluorescence; inhibition, % at 5 µM; 1,100 compounds, 38% hits; AID 492963; in the data active means inhibition above about 29%;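 further: 0% = agonist challenge alone and 100% = reference antagonist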
# CHO Ca triplic – counter-screen for OX1R antagonists: effect in parental CHO cells. shares compounds with OX1R antag-2. parental CHO-K1, ATP-induced calcium, Fluo-8 fluorescence. inhibition, % at 5.6 µM. 1,100 compounds, 9.3% hits;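 active means inhibition above a per-plate limit, the mean inhibition of that plate's test compounds plus 3 SD, cut at about 25% in these data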;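 further: 0% = ATP challenge with DMSO and 100% = DMSO without ATP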
# OX1R HTRF conf – confirmation of human orexin 1 receptor antagonists, HTRF format | AID 492964 | OX1R-expressing cells, HTRF antagonist assay | inhibition, % at 6.6 µM | shares compounds with OX1R antag-1 | 1,800 compounds, 49% hits; in the data active means inhibition above about 55%;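 further: CHO cells expressing OX1R stimulated with orexin A at about EC80; 0% = agonist challenge alone and 100% = reference antagonist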
# CHO-K1 HTRF – signal in parental CHO-K1 cells, OX1R antagonist counter-screen; inhibition, % at 6.6 µM; 1,800 compounds, 48% hits; HTRF counterscreen; shares compounds with OX1R antag-1; in the data active means inhibition above about 17%;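 further: 0% = agonist challenge with vehicle and 100% = vehicle alone without agonist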
# * hit, by the source's call; / = not tested or not shown.
SMILES,OX1R antag-1,TAAR1 antag,TAAR1 ag,GPR7 antagonist,OX1R antag-2,CHO parental Ca,OX1R Fluo8 conf,CHO Ca triplic,OX1R HTRF conf,CHO-K1 HTRF
CCN(C(=O)CO/N=C/c1ccc(OC)cc1OC)c1c(N)n(Cc2ccccc2)c(=O)[nH]c1=O,92*,-1,0,/,69*,-25,67*,-9,93*,-2
O=C(Nc1cccc(S(=O)(=O)NCc2ccco2)c1)c1cc(-c2ccccc2)nc2ccccc12,78*,59*,17,-6,46*,-5,41*,-6,74*,7
COc1ccc(OC)c(/C=N/NC(=O)c2cc3c(OC)cccc3[nH]2)c1,101*,16,11,1,71*,-23,32*,-14,89*,10
Cc1ccc(S(=O)(=O)N(CCCO)CC(O)CON=C2c3ccccc3-c3ccccc32)cc1 (configuration not stated),73*,25,8,-7,42*,-6,26,-4,76*,4
CCOc1cc(C(=S)N2CCOCC2)cc(Br)c1OS(=O)(=O)c1ccccc1,47*,-3,3,-5,28,-16,52*,6,62*,12
Cc1ccc(S(=O)(=O)N2CCCC2C(=O)Nc2nc3c(s2)CCCC3)cc1 (configuration not stated),78*,5,3,-16,44*,-18,31*,-14,93*,1
COC(=O)[C@@]12C[C@@H](CC(=O)N3CCCC3)C(=O)N(CCc3ccc(OC)c(OC)c3)C1=CCC(C)(C)C2,/,-21,4,/,/,/,/,/,/,/
CCN(CC)CCSc1nc(O)c(-c2ccccc2)c(=O)n1-c1ccccc1,7,-19,1,-2,-7,-1,/,/,/,/
CSc1ccc(CN2CCC2(C)C(=O)Nc2cccc(NS(C)(=O)=O)c2)cc1 (configuration not stated),/,5,4,/,/,/,/,/,/,/
Fc1ccc2nc3[nH]c4ccccc4c3nc2c1,98*,-10,7,-6,36,7,10,-3,64*,2
Cn1c(SCc2ccc(F)cc2Cl)nc2ccccc2c1=O,12,-8,1,/,36,-11,3,-5,/,/
COCCN(C(=O)CNC(=O)c1ccco1)C(C(=O)NC1CCCCC1)c1cccs1 (configuration not stated),-5,-11,2,-8,-18,-19,/,/,/,/
COc1ccc(CCN(C)C(=O)c2cc(S(=O)(=O)NCc3ccccc3)ccc2C)cc1OC,31,-25,4,/,-30,-24,/,/,/,/
CCCCNC(=O)[C@@H]1CC=C[C@@H]2CCN(Cc3ccc(Cl)c(Cl)c3)C(=O)[C@@H]21,91*,7,4,/,47*,-11,28,-4,75*,-2
O=C(COc1ccc(S(=O)(=O)N2CCOCC2)cc1Cl)NCC1CCCO1 (configuration not stated),23,9,1,2,-17,6,/,/,/,/
Cc1csc(-c2coc3cc(O)cc(C)c3c2=O)n1,94*,-17,3,-12,60*,-4,25,4,91*,7
COC(=O)C1=C(C)N(Cc2cccc(C(F)(F)F)c2)C(=NCc2ccc3c(c2)OCO3)NC1CCc1ccccc1 (configuration not stated),/,-12,13,/,/,/,/,/,/,/
Fc1ccccc1NC(=S)NCCc1ccc(Cl)cc1,/,1,0,-1,/,/,/,/,/,/
COc1ccc(NC(=S)N2CCCC(c3nc4ccc(C)cc4[nH]3)C2)cc1 (configuration not stated),22,-7,0,-6,-3,-11,/,/,/,/
Cc1cc(S(=O)(=O)Nc2ccc(C(=O)NCC3(N4CCCCC4)CCCCC3)cc2)ccc1F,7,2,1,/,-25,-14,/,/,/,/
Cc1ccc2c(c1)Cc1nc3ccccc3nc1-2,87*,9,5,-3,40,-13,33*,12,90*,8
COc1cc2cc(C(=O)N/N=C/c3ccccc3Cl)[nH]c2cc1OC,76*,12,4,-12,30,-29,18,-10,89*,13

# Assay outcomes: PubChem BioAssay, The Scripps Research Institute Molecular Screening Center
